{"source": "ChEMBL document CHEMBL1123612", "about": "“Studies on histamine H2 receptor antagonists. 2. Synthesis and pharmacological activities of N-sulfamoyl and N-sulfonyl amidine derivatives” (1987)", "key": {"[1]": {"target": "Histamine H2 receptor (Cavia porcellus) (UniProt P47747)", "sequence (P47747 whole entry)": "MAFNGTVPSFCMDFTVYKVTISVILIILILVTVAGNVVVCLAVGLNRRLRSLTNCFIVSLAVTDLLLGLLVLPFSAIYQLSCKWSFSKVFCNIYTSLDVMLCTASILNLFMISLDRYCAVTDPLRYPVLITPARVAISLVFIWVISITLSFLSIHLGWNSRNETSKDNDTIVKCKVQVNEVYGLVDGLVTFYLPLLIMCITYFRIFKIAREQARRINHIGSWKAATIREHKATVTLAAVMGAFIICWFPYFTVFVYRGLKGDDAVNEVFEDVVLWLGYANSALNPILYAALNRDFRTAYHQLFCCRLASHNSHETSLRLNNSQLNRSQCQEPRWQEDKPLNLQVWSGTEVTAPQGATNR", "test": "Histamine H2 receptor antagonist activity (chronotropic response to histamine) in guinea pig right atrium", "type": "functional, tissue-based", "details": "Cardiac atrium", "procedure,_shortened": "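Spontaneously beating atrium; rate recorded via force-displacement transducer. Test compound added 10 min before histamine (5 × 10⁻⁶ M), three to four concentrations per compound. Percent inhibition of the histamine-induced rate increase plotted against log concentration; 50% inhibitory dose read from the dose-response curve (means ± SE).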"}, "Canis familiaris [2]": {"tested_on": "Canis familiaris", "test": "(§1) Reduction in gastric acid secretion under histamine[160 ug/(kg h)] stimulation in anesthetized dogs after intravenous administration", "type": "functional", "details": "Canis lupus familiaris, Stomach", "procedure,_shortened": "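Fasted (24 h) mongrel dogs, 8-10 kg, anesthetized with iv pentobarbital (30 mg/kg). Gastric juice acidity titrated with 0.05 N NaOH. Percent inhibition per dose taken from predrug acid output versus minimum output, usually reached within 45 min of dosing. ED50 read from semilog plot of inhibition against dose; two to four dogs per compound.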"}, "Canis familiaris [3]": {"tested_on": "Canis familiaris", "test": "as §1", "details": "Canis lupus familiaris, Stomach"}}}
{"molecule": "N=C(N)Nc1nc(CSCCC(=N)NS(=O)(=O)c2ccc(N)cc2)cs1", "values": [{"measurement": "ED50", "setting": "[1]", "value": 0.45, "unit": "µM"}, {"measurement": "ED50", "setting": "Canis familiaris [2]", "value": 0.03, "unit": "mg/kg"}]}
{"molecule": "N=C(N)Nc1nc(CSCCC(=N)NS(=O)(=O)c2ccccc2)cs1", "values": [{"measurement": "ED50", "setting": "[1]", "value": 0.7, "unit": "µM"}, {"measurement": "ED50", "setting": "Canis familiaris [2]", "value": 0.0568, "unit": "mg/kg"}]}
{"molecule": "N=C(N)Nc1nc(CCCCC(=N)NS(=O)(=O)NC2CCCCC2)cs1", "values": [{"measurement": "ED50", "setting": "[1]", "value": 1.3, "unit": "µM"}]}
{"molecule": "N=C(CCSCc1ccccn1)NS(N)(=O)=O", "values": [{"measurement": "ED50", "setting": "[1]", "value": "> 100", "unit": "µM"}]}
{"molecule": "CN(C)Nc1nc(CSCCC(=N)NS(N)(=O)=O)cs1", "values": [{"measurement": "ED50", "setting": "[1]", "value": "> 100", "unit": "µM"}]}
{"molecule": "CN(C)S(=O)(=O)NC(=N)CCSCc1csc(N=C(N)N)n1.O=C(O)/C=C\\C(=O)O", "values": [{"measurement": "ED50", "setting": "[1]", "value": 1.4, "unit": "µM"}, {"measurement": "ED50", "setting": "Canis familiaris [2]", "value": 0.277, "unit": "mg/kg"}]}
{"molecule": "NC(N)=Nc1nc(CSCC/C(N)=N/S(N)(=O)=O)cs1", "note": "[FAMOTIDINE]", "values": [{"measurement": "ED50", "setting": "[1]", "value": 0.27, "unit": "µM"}, {"measurement": "ED50", "setting": "Canis familiaris [2]", "value": 0.0087, "unit": "mg/kg"}]}
{"molecule": "CNS(=O)(=O)NC(=N)CCSCc1csc(N=C(N)N)n1", "values": [{"measurement": "ED50", "setting": "[1]", "value": 0.86, "unit": "µM"}, {"measurement": "ED50", "setting": "Canis familiaris [2]", "value": 0.0366, "unit": "mg/kg"}]}
{"molecule": "CN/C(=N\\CCSCc1nc[nH]c1C)NC#N", "note": "[CIMETIDINE]", "values": [{"measurement": "ED50", "setting": "[1]", "value": 2.7, "unit": "µM"}, {"measurement": "ED50", "setting": "Canis familiaris [3]", "value": 0.33, "unit": "mg/kg"}]}
{"molecule": "N=C(N)Nc1nc(C[S+]([O-])CCC(=N)NS(N)(=O)=O)cs1", "note": "(configuration not stated)", "values": [{"measurement": "ED50", "setting": "[1]", "value": 73, "unit": "µM"}]}
{"molecule": "N=C(N)Nc1nc(CCCCC(=N)NS(=O)(=O)c2ccc(N)cc2)cs1", "values": [{"measurement": "ED50", "setting": "[1]", "value": 0.35, "unit": "µM"}, {"measurement": "ED50", "setting": "Canis familiaris [2]", "value": 0.0101, "unit": "mg/kg"}]}
{"molecule": "N=C(N)Nc1nc(CSCCC(=N)NS(=O)(=O)NCc2ccccc2)cs1", "values": [{"measurement": "ED50", "setting": "[1]", "value": 1.1, "unit": "µM"}, {"measurement": "ED50", "setting": "Canis familiaris [2]", "value": 0.0396, "unit": "mg/kg"}]}
{"molecule": "N=C(N)Nc1nc(CCCCC(=N)NS(=O)(=O)c2ccccc2)cs1", "values": [{"measurement": "ED50", "setting": "[1]", "value": 0.58, "unit": "µM"}, {"measurement": "ED50", "setting": "Canis familiaris [2]", "value": 0.0194, "unit": "mg/kg"}]}
{"molecule": "CCCNS(=O)(=O)NC(=N)CCCCc1csc(N=C(N)N)n1", "values": [{"measurement": "ED50", "setting": "[1]", "value": 0.56, "unit": "µM"}, {"measurement": "ED50", "setting": "Canis familiaris [2]", "value": 0.0266, "unit": "mg/kg"}]}
{"molecule": "Cc1[nH]cnc1CSCCC(=N)NS(N)(=O)=O", "values": [{"measurement": "ED50", "setting": "[1]", "value": "> 100", "unit": "µM"}]}
{"molecule": "N=C(N)Nc1nc(CSCCC(=N)NNS(=O)(=O)c2ccccc2)cs1", "values": [{"measurement": "ED50", "setting": "[1]", "value": 8.3, "unit": "µM"}]}
{"molecule": "C/N=C(\\N)Nc1nc(CSCCC(=N)NS(N)(=O)=O)cs1", "values": [{"measurement": "ED50", "setting": "[1]", "value": 0.48, "unit": "µM"}, {"measurement": "ED50", "setting": "Canis familiaris [2]", "value": 0.0518, "unit": "mg/kg"}]}
{"molecule": "CCS(=O)(=O)NC(=N)CCCCc1csc(N=C(N)N)n1", "values": [{"measurement": "ED50", "setting": "[1]", "value": 0.6, "unit": "µM"}, {"measurement": "ED50", "setting": "Canis familiaris [2]", "value": 0.0244, "unit": "mg/kg"}]}
{"molecule": "N=C(CCCOc1cccc(CN2CCCCC2)c1)NS(N)(=O)=O", "values": [{"measurement": "ED50", "setting": "[1]", "value": 1.4, "unit": "µM"}]}
{"molecule": "CS(=O)(=O)NC(=N)CCSCc1csc(N=C(N)N)n1", "values": [{"measurement": "ED50", "setting": "[1]", "value": 0.51, "unit": "µM"}]}
{"molecule": "N=C(N)Nc1nc(CCCCC(=N)NNS(=O)(=O)c2ccccc2)cs1", "values": [{"measurement": "ED50", "setting": "[1]", "value": 23, "unit": "µM"}]}
{"molecule": "N=C(N)Nc1nc(CSCCC(=N)NS(N)(=O)=O)no1", "values": [{"measurement": "ED50", "setting": "[1]", "value": "> 100", "unit": "µM"}]}
{"molecule": "CN(C)Cc1ccc(CSCCC(=N)NS(N)(=O)=O)o1", "values": [{"measurement": "ED50", "setting": "[1]", "value": 17, "unit": "µM"}]}
{"molecule": "N=C(N)Nc1nc(CCCCC(=N)NS(N)(=O)=O)cs1", "values": [{"measurement": "ED50", "setting": "[1]", "value": 0.23, "unit": "µM"}, {"measurement": "ED50", "setting": "Canis familiaris [2]", "value": 0.0089, "unit": "mg/kg"}]}
